In ChEMBL document CHEMBL4138137, “Discovery of Novel 5-(Piperazine-1-carbonyl)pyridin-2(1H)-one Derivatives as Orally eIF4A3-Selective Inhibitors” (ACS Med Chem Lett, 2017):
≈ marks a conversion by molar mass, not a printed value.

Legend:
[1] = AUC (0 to 8 hrs) in ICR mouse at 1 mg/kg, po administered as cassette dose; assay type: ADME, organism-based; design: dose 1 mg/kg, time < 8 hr, route oral; settings: in vivo
Procedure, shortened: (§1)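 Cassette PK in male ICR mice, n = 3; dosed i.v. at 0.1 mg/kg and p.o. at 1 mg/kg. AUC taken over 0 to 8 h after oral dosing; bioavailability derived from the oral and i.v. exposures.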

[2] = Solubility of the compound at pH 6.8; assay type: physicochemical; settings: buffer
Procedure, shortened: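 Solubility measured at pH 6.8.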

[3] = Oral bioavailability in ICR mouse at 1 mg/kg administered as cassette dose; assay type: ADME, organism-based; settings: in vivo; procedure, shortened: as §1
[4] = Metabolic stability in mouse microsomes; assay type: ADME, Microsome; settings: read-out: Stability
Procedure, shortened: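 Metabolic stability measured in mouse liver microsomes, expressed in μL/min/mg.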

[5] = biological target: Eukaryotic initiation factor 4A-III (Homo sapiens, UniProt P38919); test: Inhibition of MLN51-induced full length recombinant human N-terminal His6/SUMO-tagged eIF4A3 RNA dependent ATPase activity expressed in Escherichia coli BL21(DE3) using single stranded poly(U) RNA as substrate after 30 mins by ADP-Glo luminescence assay
Chain of Eukaryotic initiation factor 4A-III (P38919 whole entry): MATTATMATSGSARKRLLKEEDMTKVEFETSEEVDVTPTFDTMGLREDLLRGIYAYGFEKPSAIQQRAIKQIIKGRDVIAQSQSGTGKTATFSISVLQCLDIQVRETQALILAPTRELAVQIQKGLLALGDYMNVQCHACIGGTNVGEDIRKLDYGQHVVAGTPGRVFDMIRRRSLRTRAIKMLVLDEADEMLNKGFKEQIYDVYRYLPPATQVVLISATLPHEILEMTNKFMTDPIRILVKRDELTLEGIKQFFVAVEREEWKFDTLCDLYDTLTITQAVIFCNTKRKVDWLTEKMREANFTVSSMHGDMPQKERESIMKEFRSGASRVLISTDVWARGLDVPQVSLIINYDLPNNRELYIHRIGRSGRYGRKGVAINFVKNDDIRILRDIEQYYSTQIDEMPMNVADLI
Procedure, shortened: (§2)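 IC50 reported as the mean of duplicate experiments with 95% confidence intervals.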

[6] = biological target: MDR1 (ABCB1, P-glycoprotein) (Homo sapiens, UniProt P08183); test: Substrate activity at MDR1 (unknown origin) assessed as efflux ratio of permeability; assay type: ADME; settings: not told
Chain of MDR1 (ABCB1, P-glycoprotein) (P08183 whole entry): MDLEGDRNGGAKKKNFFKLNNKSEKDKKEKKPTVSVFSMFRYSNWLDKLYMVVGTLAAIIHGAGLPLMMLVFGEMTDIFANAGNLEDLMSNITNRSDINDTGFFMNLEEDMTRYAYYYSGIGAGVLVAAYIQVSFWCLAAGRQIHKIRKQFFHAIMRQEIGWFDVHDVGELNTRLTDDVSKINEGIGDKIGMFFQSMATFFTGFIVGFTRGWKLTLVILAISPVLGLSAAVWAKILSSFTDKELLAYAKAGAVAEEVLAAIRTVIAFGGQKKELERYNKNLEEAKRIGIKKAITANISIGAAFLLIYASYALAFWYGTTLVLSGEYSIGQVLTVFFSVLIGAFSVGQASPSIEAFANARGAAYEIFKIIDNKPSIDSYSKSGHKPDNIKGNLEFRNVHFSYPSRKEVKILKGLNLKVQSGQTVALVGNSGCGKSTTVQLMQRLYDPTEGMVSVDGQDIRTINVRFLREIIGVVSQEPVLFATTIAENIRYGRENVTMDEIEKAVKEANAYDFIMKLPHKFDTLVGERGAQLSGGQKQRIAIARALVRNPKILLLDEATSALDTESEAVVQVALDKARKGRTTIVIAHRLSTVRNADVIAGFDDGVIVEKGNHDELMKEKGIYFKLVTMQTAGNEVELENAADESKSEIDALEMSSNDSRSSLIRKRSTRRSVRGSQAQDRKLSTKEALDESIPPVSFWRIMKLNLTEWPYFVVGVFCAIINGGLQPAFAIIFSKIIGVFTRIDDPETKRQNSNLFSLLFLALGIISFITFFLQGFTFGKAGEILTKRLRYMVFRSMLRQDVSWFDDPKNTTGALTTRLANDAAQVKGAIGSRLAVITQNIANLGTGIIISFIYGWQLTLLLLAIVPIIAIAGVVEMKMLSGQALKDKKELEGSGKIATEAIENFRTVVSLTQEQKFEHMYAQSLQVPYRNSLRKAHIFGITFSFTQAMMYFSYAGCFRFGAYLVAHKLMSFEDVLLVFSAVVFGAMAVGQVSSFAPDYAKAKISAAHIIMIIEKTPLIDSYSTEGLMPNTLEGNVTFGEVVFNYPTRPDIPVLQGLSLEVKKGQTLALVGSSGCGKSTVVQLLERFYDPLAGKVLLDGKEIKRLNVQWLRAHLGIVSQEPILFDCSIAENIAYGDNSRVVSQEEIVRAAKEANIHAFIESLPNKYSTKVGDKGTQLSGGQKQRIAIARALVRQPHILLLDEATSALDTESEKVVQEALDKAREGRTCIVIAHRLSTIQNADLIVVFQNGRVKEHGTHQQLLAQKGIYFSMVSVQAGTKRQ
Procedure, shortened: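 Efflux ratio measured in vitro in an MDR1-overexpressing cell line.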

[7] = organism: Homo sapiens; test: Inhibition of NMD in human HCT116 cells assessed as upregulation of SC35 1.6 kb mRNA expression level at 1 uM after 6 hrs by qPCR analysis relative to control; assay type: cell-based
Procedure, shortened: (§3)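 HCT-116 colorectal carcinoma cells treated for 6 h at 1, 3 or 10 μM. SC35 1.6 kb mRNA level expressed as fold change relative to control. Data representative of three independent experiments.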

[8] = organism: Homo sapiens; test: Inhibition of NMD in human HCT116 cells assessed as upregulation of SC35 1.6 kb mRNA expression level at 3 uM after 6 hrs by qPCR analysis relative to control; assay type: cell-based; procedure, shortened: as §3
[9] = tested on: Mus musculus; test: In vivo inhibition of NMD in BALB/cA Jc1 nude mouse xenografted with human HCT116 cells assessed as upregulation of SC35 1.6 kb mRNA expression level in tumor at 100 mg/kg, po administered as single dose measured after 8 hrs by qPCR analysis relative to control; assay type: functional
Procedure, shortened: (§4)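 HCT-116 xenograft mice given a single oral dose of 100 mg/kg in a solubilizing formulation. Tumour SC35 1.6 kb mRNA expression measured at 4, 8 and 24 h after dosing.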

[10] = biological target: Eukaryotic initiation factor 4A-II (Homo sapiens, UniProt Q14240); test: Inhibition of eIF4G-induced full length recombinant human N-terminal His6/SUMO-tagged eIF4A2 RNA dependent ATPase activity using single stranded poly(U) RNA as substrate after 40 mins by ADP-Glo luminescence assay; procedure, shortened: as §2
Chain of Eukaryotic initiation factor 4A-II (Q14240 whole entry): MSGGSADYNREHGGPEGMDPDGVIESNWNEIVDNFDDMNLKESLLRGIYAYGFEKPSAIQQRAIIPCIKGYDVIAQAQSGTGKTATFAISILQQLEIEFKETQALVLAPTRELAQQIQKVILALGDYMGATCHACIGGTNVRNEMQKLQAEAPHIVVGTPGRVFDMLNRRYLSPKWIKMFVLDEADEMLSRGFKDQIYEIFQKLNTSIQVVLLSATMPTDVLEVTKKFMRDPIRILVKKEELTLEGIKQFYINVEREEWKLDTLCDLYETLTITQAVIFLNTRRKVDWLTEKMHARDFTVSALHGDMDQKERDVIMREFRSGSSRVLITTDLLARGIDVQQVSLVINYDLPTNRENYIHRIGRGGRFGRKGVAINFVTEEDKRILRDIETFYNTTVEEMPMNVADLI

[11] = tested on: HCT-116; test: Antitumor activity against human HCT116 cells xenografted in BALB/cA Jc1 nude mouse assessed as reduction in tumor volume at 100 mg/kg, po bid administered for 14 days measured twice per week relative to control; assay type: functional
Procedure, shortened: (§5)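 HCT-116 xenograft mice dosed orally at 100 mg/kg twice daily for 14 days in a solubilizing formulation. Efficacy expressed as T/C versus a vehicle group, with Dunnett's test; body weight change monitored over the study.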

[12] = biological target: T1, ATP-dependent RNA helicase DHX29 (Homo sapiens, UniProt Q7Z478); test: Inhibition of human recombinant N-terminal full length FLAG-His-tagged DHX29 RNA dependent ATPase activity expressed in baculovirus infected Sf9 insect cells using single stranded poly(U) RNA as substrate after 30 mins by ADP-Glo luminescence assay; procedure, shortened: as §2
T1 sequence (Q7Z478 whole entry): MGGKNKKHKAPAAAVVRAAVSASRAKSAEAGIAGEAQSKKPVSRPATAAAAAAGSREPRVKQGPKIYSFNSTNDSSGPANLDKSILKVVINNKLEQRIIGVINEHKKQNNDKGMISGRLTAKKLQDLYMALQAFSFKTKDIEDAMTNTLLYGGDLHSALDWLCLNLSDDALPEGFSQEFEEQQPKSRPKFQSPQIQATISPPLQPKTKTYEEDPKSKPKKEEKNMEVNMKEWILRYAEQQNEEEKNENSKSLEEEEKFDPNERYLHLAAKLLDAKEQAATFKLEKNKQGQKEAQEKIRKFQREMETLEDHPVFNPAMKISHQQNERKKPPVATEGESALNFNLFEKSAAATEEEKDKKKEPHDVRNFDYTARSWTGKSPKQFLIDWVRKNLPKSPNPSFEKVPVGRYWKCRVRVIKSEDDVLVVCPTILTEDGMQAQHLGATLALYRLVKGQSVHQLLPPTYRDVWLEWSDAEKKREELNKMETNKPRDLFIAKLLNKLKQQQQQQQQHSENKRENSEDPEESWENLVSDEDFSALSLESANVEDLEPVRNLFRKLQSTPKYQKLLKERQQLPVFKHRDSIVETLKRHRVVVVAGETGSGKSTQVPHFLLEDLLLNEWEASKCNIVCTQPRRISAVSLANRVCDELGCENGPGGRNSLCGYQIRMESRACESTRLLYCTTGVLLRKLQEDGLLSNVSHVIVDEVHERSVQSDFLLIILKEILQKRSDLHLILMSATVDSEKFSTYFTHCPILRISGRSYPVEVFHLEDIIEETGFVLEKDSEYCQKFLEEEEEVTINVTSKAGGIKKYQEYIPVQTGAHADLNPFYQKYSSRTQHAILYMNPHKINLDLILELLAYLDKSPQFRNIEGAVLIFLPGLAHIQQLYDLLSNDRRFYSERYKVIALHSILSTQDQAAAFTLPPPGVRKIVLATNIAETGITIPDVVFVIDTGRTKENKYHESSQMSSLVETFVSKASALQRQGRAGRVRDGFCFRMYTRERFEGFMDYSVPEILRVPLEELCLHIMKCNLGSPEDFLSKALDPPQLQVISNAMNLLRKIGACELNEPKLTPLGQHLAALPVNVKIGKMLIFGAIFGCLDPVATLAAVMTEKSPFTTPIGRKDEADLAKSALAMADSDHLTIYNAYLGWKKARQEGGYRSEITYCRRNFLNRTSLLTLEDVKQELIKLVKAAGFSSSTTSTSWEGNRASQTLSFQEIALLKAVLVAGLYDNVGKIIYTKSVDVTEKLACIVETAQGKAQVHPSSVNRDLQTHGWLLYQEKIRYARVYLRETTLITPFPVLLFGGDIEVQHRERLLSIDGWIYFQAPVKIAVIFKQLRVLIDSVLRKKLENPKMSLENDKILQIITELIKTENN

[13] = tested on: Mus musculus; test: Toxicity in BALB/cA Jc1 nude mouse xenografted with human HCT116 cells assessed as reduction in body weight at 100 mg/kg, po bid administered for 14 days measured twice per week; assay type: organism-based; design: scale not given: the % may be the effect or the level left; settings: in vivo, 336 h; procedure, shortened: as §5
[14] = tested on: Mus musculus; test: In vivo inhibition of NMD in BALB/cA Jc1 nude mouse xenografted with human HCT116 cells assessed as upregulation of SC35 1.6 kb mRNA expression level in tumor at 100 mg/kg, po administered as single dose measured after 4 hrs by qPCR analysis relative to control; assay type: functional; procedure, shortened: as §4
[15] = tested on: HCT-116; test: Growth inhibition of human HCT116 cells after 3 days by CellTiter-Glo luminescence assay; assay type: functional; settings: HCT-116, 72 h
Procedure, shortened: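 HCT-116 cells exposed to compound for 72 h; growth read as intracellular ATP amount. GI50 derived by curve fitting. Data representative of three independent experiments.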

[16] = tested on: Mus musculus; test: In vivo inhibition of NMD in BALB/cA Jc1 nude mouse xenografted with human HCT116 cells assessed as upregulation of SC35 1.6 kb mRNA expression level in tumor at 100 mg/kg, po administered as single dose measured after 24 hrs by qPCR analysis relative to control; assay type: functional; procedure, shortened: as §4
[17] = biological target: U5 small nuclear ribonucleoprotein 200 kDa helicase (Homo sapiens, UniProt O75643); test: Inhibition of human recombinant N-terminal full length His-tagged BRR2 RNA dependent ATPase activity expressed in baculovirus infected Sf9 insect cells using single stranded poly(U) RNA as substrate after 30 mins by ADP-Glo luminescence assay; procedure, shortened: as §2
Chain of U5 small nuclear ribonucleoprotein 200 kDa helicase (O75643 whole entry): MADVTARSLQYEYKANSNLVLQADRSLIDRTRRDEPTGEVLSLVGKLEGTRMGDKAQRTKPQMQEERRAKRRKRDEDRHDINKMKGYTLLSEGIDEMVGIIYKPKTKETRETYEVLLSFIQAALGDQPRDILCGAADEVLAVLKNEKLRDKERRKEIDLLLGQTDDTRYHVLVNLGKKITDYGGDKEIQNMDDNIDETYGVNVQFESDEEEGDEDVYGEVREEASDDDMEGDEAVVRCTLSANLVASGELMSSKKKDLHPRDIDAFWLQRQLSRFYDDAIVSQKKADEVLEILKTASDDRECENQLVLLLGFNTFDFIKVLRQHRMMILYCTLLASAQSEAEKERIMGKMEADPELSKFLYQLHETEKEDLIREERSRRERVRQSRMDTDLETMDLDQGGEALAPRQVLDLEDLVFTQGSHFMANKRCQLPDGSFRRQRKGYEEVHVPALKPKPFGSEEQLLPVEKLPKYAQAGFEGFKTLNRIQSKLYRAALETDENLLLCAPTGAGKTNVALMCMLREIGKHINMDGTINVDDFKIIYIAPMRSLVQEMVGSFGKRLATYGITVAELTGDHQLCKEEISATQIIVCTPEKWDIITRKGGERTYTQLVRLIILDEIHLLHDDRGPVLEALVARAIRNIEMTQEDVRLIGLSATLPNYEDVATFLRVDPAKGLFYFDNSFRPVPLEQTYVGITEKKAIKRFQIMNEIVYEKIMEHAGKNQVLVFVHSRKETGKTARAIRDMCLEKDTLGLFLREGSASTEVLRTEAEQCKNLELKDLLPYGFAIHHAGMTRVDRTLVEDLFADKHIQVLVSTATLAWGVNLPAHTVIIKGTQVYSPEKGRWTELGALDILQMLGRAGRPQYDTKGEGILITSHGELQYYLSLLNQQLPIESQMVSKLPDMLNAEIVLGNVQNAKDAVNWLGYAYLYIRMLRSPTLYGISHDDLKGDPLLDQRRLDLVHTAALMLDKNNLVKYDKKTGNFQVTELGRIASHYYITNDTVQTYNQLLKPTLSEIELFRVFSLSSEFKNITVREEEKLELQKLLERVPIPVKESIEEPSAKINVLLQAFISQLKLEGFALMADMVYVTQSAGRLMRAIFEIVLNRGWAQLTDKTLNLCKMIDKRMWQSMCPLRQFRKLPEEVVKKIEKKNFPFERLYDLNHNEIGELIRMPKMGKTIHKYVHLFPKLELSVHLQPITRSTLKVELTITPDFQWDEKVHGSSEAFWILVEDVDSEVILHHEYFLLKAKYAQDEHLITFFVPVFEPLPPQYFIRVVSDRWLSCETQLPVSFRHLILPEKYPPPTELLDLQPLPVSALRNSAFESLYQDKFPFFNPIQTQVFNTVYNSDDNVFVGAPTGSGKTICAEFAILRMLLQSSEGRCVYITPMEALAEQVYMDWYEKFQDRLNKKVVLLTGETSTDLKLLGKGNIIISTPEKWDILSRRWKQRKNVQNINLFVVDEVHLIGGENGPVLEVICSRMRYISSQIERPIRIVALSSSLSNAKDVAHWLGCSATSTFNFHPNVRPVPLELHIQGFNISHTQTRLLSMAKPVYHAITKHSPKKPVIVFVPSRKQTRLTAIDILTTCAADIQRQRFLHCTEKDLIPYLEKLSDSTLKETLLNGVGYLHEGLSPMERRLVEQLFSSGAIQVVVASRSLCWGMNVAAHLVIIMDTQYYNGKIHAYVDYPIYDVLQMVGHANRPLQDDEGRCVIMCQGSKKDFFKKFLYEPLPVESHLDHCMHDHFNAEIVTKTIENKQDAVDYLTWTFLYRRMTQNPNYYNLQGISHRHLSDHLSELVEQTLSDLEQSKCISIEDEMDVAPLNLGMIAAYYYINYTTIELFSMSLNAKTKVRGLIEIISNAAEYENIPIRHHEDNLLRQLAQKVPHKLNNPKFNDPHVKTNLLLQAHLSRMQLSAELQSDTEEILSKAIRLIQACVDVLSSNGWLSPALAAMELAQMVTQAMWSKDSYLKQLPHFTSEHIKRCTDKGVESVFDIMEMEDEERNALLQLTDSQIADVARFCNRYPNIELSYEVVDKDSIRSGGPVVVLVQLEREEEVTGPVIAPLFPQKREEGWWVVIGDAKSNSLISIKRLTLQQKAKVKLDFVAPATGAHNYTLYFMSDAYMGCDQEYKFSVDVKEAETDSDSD

[18] = organism: Homo sapiens; test: Inhibition of NMD in human HCT116 cells assessed as upregulation of SC35 1.6 kb mRNA expression level at 10 uM after 6 hrs by qPCR analysis relative to control; assay type: cell-based; procedure, shortened: as §3
[19] = biological target: Eukaryotic initiation factor 4A-I (Homo sapiens, UniProt P60842); test: Inhibition of eIF4G-induced full length recombinant human N-terminal His6/SUMO-tagged eIF4A1 RNA dependent ATPase activity expressed in Escherichia coli BL21(DE3) using single stranded poly(U) RNA as substrate after 40 mins by ADP-Glo luminescence assay; procedure, shortened: as §2
Chain of Eukaryotic initiation factor 4A-I (P60842 whole entry): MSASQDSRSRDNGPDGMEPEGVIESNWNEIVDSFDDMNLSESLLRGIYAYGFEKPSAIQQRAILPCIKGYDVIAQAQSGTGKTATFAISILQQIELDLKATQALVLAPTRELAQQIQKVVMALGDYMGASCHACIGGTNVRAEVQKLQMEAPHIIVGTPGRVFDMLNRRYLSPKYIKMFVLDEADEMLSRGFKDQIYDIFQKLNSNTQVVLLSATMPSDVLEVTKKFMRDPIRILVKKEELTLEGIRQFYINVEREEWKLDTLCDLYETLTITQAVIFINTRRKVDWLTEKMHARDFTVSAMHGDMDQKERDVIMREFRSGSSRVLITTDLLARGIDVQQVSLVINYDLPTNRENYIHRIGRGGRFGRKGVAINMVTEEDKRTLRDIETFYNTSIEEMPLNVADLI

Row | SMILES | AUC(0-t) at 8 h [1] [ng·h/mL] | solubility [2] [µg/mL] | bioavailability [3] [%] | microsomal CLint [4] [µL/min/mg] | IC50 [5] [nM] | further results
1 | O=C(c1cncc2ccccc12)N1CCN(C(=O)c2ccc(Br)cc2)[C@@H](c2ccc(Cl)cc2)C1 | 1.5 | 5.1 (≈ 9.54 µM) | 0.4 | 202 | 1600 | –
2 | O=C(c1cnn2cc(Br)ccc12)N1CCN(C(=O)c2ccc(Br)cn2)[C@@H](c2ccc(Cl)cc2)C1 | 55.9 | 3.8 (≈ 6.29 µM) | 11.4 | 207 | 280 | –
3 | O=C(c1c[nH]c(=O)c(-c2cccc(Cl)c2)c1)N1CCN(C(=O)c2ccc(Cl)cc2)C(c2ccc(Cl)cc2)C1 (configuration not stated) | – | – | – | – | 290 | –
4 | O=C(c1c[nH]c(=O)c(-c2ccccc2)c1)N1CCN(C(=O)c2ccc(Cl)cc2)C(c2ccc(Cl)cc2)C1 (configuration not stated) | – | – | – | – | 410 | –
5 | N#Cc1cccc(-c2cc(C(=O)N3CCN(C(=O)c4ccc(Cl)cc4)C(c4ccc(Cl)cc4)C3)c[nH]c2=O)c1 (configuration not stated) | – | – | – | – | 190 | –
6 | O=C(c1c[nH]c(=O)c(-c2ccc(Cl)cc2)c1)N1CCN(C(=O)c2ccc(Cl)cc2)C(c2ccc(Cl)cc2)C1 (configuration not stated) | – | – | – | – | 1100 | –
7 | O=C(c1c[nH]c(=O)c2ccccc12)N1CCN(C(=O)c2ccc(Cl)cc2)C(c2ccc(Cl)cc2)C1 (configuration not stated) | – | – | – | – | 1300 | –
8 | CS(=O)(=O)c1cccc(-c2cc(C(=O)N3CCN(C(=O)c4ccc(Cl)cc4)C(c4ccc(Cl)cc4)C3)c[nH]c2=O)c1 (configuration not stated) | – | – | – | – | 490 | –
9 | N#Cc1cccc(-c2cc(C(=O)N3CCN(C(=O)c4ccc(Br)cn4)[C@@H](c4ccc(Cl)cc4)C3)c[nH]c2=O)c1 | – | 2.4 (≈ 3.98 µM) | – | 113 | 50 | efflux ratio [6]: 35
10 | O=C(c1c[nH]c(=O)c(-c2cccc(C(F)(F)F)c2)c1)N1CCN(C(=O)c2ccc(Cl)cc2)C(c2ccc(Cl)cc2)C1 (configuration not stated) | – | – | – | – | 700 | –
11 | O=C(c1c[nH]c(=O)c2ccccc12)N1CCN(C(=O)c2ccc(Br)cc2)[C@@H](c2ccc(Cl)cc2)C1 | 97.3 | 11 (≈ 20 µM) | 9.6 | 16 | 290 | –
12 | Cn1cc(C(=O)N2CCN(C(=O)c3ccc(Br)cn3)[C@@H](c3ccc(Cl)cc3)C2)cc(-c2cccc(C#N)c2)c1=O | 147 | 12 (≈ 19.5 µM) | 16.1 | 6 | 100 | fold change (FC) [7]: 2.17; fold change (FC) [8]: 8.41; efflux ratio [6]: 25; fold change (FC) [9]: 2.5; IC50 [10]: > 100000 nM; T/C [11]: 54%; IC50 [12]: > 100000 nM; Activity [13]: < 5%; fold change (FC) [14]: 4; GI50 [15]: 1340 nM; fold change (FC) [16]: 1.2; IC50 [17]: > 100000 nM; fold change (FC) [18]: 19.1; IC50 [19]: > 100000 nM
13 | O=C(c1cnn2cc(Br)ccc12)N1CCN(C(=O)c2ccc(Br)cc2)[C@@H](c2ccc(Cl)cc2)C1 | 9 | 0.46 (≈ 0.763 µM) | 5.7 | 227 | – | efflux ratio [6]: 0.9; GI50 [15]: 3060 nM
14 | O=C(c1ccnc2ccccc12)N1CCN(C(=O)c2ccc(Br)cc2)[C@@H](c2ccc(Cl)cc2)C1 | 129 | 3.2 (≈ 5.98 µM) | 19.7 | 143 | 2700 | –
15 | O=C(c1c[nH]c(=O)c(-c2ccccc2Cl)c1)N1CCN(C(=O)c2ccc(Cl)cc2)C(c2ccc(Cl)cc2)C1 (configuration not stated) | – | – | – | – | 420 | –
